Measured values reported in ChEMBL document CHEMBL1130180, “17-Imidazolyl, pyrazolyl, and isoxazolyl androstene derivatives. Novel steroidal inhibitors of human cytochrome C17,20-lyase (P450(17 alpha)” (J Med Chem, 1997).
pIC50: −log10 of the molar value.

Experiments:
[1] = biological target: T1, Steroid 17-alpha-hydroxylase/17,20 lyase (Homo sapiens, UniProt P05093); experiment: Inhibition of human testicular microsomal Cytochrome P450 17A1
T1 sequence (P05093 whole entry): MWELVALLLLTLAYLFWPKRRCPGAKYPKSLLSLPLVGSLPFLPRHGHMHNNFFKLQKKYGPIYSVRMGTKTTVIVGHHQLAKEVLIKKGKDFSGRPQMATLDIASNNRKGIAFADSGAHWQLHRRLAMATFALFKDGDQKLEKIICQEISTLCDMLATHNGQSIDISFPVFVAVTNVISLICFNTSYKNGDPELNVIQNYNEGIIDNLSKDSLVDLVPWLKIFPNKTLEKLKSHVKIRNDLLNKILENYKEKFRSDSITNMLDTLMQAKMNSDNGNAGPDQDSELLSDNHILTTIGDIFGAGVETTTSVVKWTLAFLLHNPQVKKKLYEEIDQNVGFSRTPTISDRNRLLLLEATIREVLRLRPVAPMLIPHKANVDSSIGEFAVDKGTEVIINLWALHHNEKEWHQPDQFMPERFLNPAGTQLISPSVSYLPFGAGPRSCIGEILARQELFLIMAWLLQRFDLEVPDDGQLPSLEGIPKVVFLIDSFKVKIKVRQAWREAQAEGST
Procedure, shortened: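 Human testis microsomes (orchidectomy tissue from untreated prostate cancer patients, stored at -70 °C, diluted in 0.1 M phosphate buffer). Radiometric: 10 μM [21-3H]-17α-hydroxypregnenolone, NADPH-generating system, pH 7.4, 10 min preincubation, then ~90 µg protein for 60 min under O2 at 34 °C. [3H]acetic acid measured in aqueous phase after chloroform extraction and charcoal. IC50 from log-log regression; six concentrations.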

[2] = biological target: T2, Steroid 17-alpha-hydroxylase/17,20 lyase (Rattus norvegicus, UniProt P11715); experiment: Percent inhibition of rat testicular microsomal Cytochrome P450 17A1; design: concentration or dose not given beside the values
T2 sequence (P11715 whole entry): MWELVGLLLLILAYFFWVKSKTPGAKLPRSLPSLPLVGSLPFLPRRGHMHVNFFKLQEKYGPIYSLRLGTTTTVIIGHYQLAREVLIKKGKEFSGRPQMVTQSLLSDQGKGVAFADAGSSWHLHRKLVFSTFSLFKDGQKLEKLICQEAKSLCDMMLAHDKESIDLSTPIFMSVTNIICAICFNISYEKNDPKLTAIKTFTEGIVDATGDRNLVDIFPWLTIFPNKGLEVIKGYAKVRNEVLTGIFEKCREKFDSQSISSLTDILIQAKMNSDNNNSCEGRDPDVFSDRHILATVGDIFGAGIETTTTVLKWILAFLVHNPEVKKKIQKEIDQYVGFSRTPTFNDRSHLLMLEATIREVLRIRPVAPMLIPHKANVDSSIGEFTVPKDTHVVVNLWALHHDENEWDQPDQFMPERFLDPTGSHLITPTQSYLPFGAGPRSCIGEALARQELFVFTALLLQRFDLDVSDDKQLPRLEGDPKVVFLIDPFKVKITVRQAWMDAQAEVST
Procedure, shortened: (§1)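 Single-concentration screen at 1500 nM using adult Sprague-Dawley rat testis microsomes. Incubation: 10 μM [21-3H]-17α-hydroxypregnenolone with NADPH-generating system, pH 7.4, 60 min, 34 °C, under O2. Percent inhibition was read from tritiated acetic acid in the aqueous phase after chloroform extraction of steroids.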

[3] = biological target: T2, Steroid 17-alpha-hydroxylase/17,20 lyase; experiment: Inhibition of rat testicular microsomal Cytochrome P450 17A1
Procedure, shortened: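 Adult Sprague-Dawley rat (200-250 g) testicular microsomes, about 90 µg protein. [21-3H]-17α-hydroxypregnenolone was used at 10 µM total. Cofactors were NADP 65 µM, glucose 6-phosphate 0.71 mM and G6PDH 0.13 IU in phosphate buffer pH 7.4. Compounds were preincubated 10 min, then reacted 60 min under O2 at 34 °C. Released [3H]acetic acid was counted after chloroform extraction and charcoal treatment.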

[4] = biological target: T1, Steroid 17-alpha-hydroxylase/17,20 lyase; experiment: Percent inhibition of human testicular microsomal Cytochrome P450 17A1; design: concentration or dose not given beside the values
Procedure, shortened: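 Human testis microsomes were incubated 60 min at 34 °C under O2 with 10 μM [21-3H]-17α-hydroxypregnenolone and NADPH-generating system (pH 7.4). Test compound was present at a single 150 or 400 nM. Inhibition was read from [3H]acetic acid released to the aqueous phase after chloroform extraction.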

[5] = biological target: T2, Steroid 17-alpha-hydroxylase/17,20 lyase; experiment: Percent inhibition of rat testicular microsomal Cytochrome P450 17A1; No Inhibition; procedure, shortened: as §1

Structure (SMILES)	pIC50 [1]	Inhibition [2] [%]	Conc [1] [nM]	pIC50 [3]	Inhibition [4] [%]	Inhibition [5]
CC(C1N=CC=N1)[C@H]1CCC2C3CCC4=CC(=O)CC[C@]4(C)C3CC[C@@]21C (some centres not stated)	< 4.52					
C[C@]12CCC3C(CC=C4CC(O)CC[C@@]43C)C1CCC2c1ccon1 (some centres not stated)	5.95	54				
C[C@]12CCC(=O)C=C1CCC1C2CC[C@@]2(C)C1CC[C@@H]2C1N=CC=N1 (some centres not stated)		25	400			
C[C@]12CCC(=O)C=C1CCC1C2CC[C@]2(C)C(c3ccn[nH]3)=CCC12 (some centres not stated)	7.23			7.12		
C[C@]12CCC3C(CC=C4CC(O)CC[C@@]43C)C1CCC2c1ccno1 (some centres not stated)		93	150		21	
C[C@]12CCC(=O)C=C1CCC1C2CC[C@@]2(C)C1CC[C@@H]2c1cnc[nH]1 (some centres not stated)	7.24			7.10		
C[C@]12CCC(O)CC1=CCC1C2CC[C@]2(C)C(c3ccnn3-c3ccccc3)=CCC12 (some centres not stated)			150		11	Not Active
C[C@]12CCC3C(CC=C4CC(O)CC[C@@]43C)C1CCC2c1ccn[nH]1 (some centres not stated)		92	150		20	
C[C@]12CC[C@H](O)CC1=CC[C@@H]1[C@@H]2CC[C@]2(C)C(c3ccn[nH]3)=CC[C@@H]12	7.38			7.55		
C[C@]12CC[C@H]3[C@@H](CC=C4C[C@@H](O)CC[C@@]43C)[C@@H]1CC[C@@H]2c1cnc[nH]1	7.18			7.04		
C[C@]12CC[C@H](O)CC1=CC[C@@H]1[C@@H]2CC[C@@]2(C)[C@H]1CC1O[C@]12c1cnc[nH]1 (some centres not stated)	6.37					
C[C@]12CC[C@H](O)CC1=CC[C@@H]1[C@@H]2CC[C@]2(C)C(c3ccno3)=CC[C@@H]12	6.97			7.08		
C[C@]12CC[C@H](O)CC1=CC[C@@H]1[C@@H]2CC[C@]2(C)C(c3ncc[nH]3)=CC[C@@H]12	7.68	65				
CC(=O)O[C@H]1CC[C@@]2(C)C(=CC[C@H]3[C@@H]4CC[C@H](C5=CNC(C(C)=O)N5)[C@@]4(C)CC[C@@H]32)C1 (some centres not stated)	7.00			5.26		
C[C@]12CC[C@H](O)CC1=CC[C@@H]1[C@@H]2CC[C@]2(C)C(c3c[nH]cn3)=CC[C@@H]12	7.62			7.31		
CC(=O)O[C@H]1CC[C@@]2(C)C(=CC[C@H]3[C@@H]4CC[C@H](c5c[nH]cn5)[C@@]4(C)CC[C@@H]32)C1	6.70	55				
Cc1ncc([C@H]2CC[C@H]3[C@@H]4CC=C5C[C@@H](O)CC[C@]5(C)[C@H]4CC[C@]23C)[nH]1				5.32	26	
CC(=O)O[C@H]1CC[C@@]2(C)C(=CC[C@@H]3[C@@H]2CC[C@]2(C)C(c4cnc[nH]4)=CC[C@@H]32)C1		92				
C[C@]12CCC(=O)C=C1CCC1C2CC[C@@]2(C)C1CC[C@]2(O)c1c[nH]cn1 (some centres not stated)	5.92					
C[C@]12CCC(=O)C=C1CCC1C2CC[C@]2(C)C(c3cnc[nH]3)=CCC12 (some centres not stated)	7.30			7.85		
Cn1ccc(C2=CCC3C4CC=C5CC(O)CC[C@]5(C)C4CC[C@]23C)n1 (some centres not stated)			150		25	Not Active
Cn1nccc1C1=CCC2C3CC=C4CC(O)CC[C@]4(C)C3CC[C@]12C (some centres not stated)			150		12	Not Active
Cc1nc(C2CCC3C4CC=C5CC(O)CC[C@]5(C)C4CC[C@]23C)co1 (some centres not stated)			400		21	Not Active
C[C@]12CCC3C(CC=C4CC(O)CC[C@@]43C)C1CCC2c1ncc[nH]1 (some centres not stated)		19	400		24	
C[C@]12CCC(O)CC1=CCC1C2CC[C@@]2(C)C1CC[C@@H]2c1c[nH]c(-c2ccccc2)n1 (some centres not stated)			400		21	Not Active
C[C@]12CCC(=O)C=C1CCC1C2CC[C@]2(C)C(c3ccno3)=CCC12 (some centres not stated)	7.41			7.49		
CC(=O)N1CCN(c2ccc(OC[C@H]3CO[C@](Cn4ccnc4)(c4ccc(Cl)cc4Cl)O3)cc2)CC1 [KETOCONAZOLE]				5.97		
